Measurements from ChEMBL document CHEMBL4304819, “Natural product pectolinarigenin exhibits potent anti-metastatic activity in colorectal carcinoma cells in vitro and in vivo” (2019).
Activity calls are given as the source filed them. No cut-off for these calls is given here.

How the values were obtained:
CT26 [1] = assay: Inhibition of colony formation in mouse CT26 cells assessed as reduction in number of colonies up to 40 uM incubated for 24 hrs supplemented with fresh medium containing compound every 3 days for 12 days by crystal violet staining-based microscopic analysis; format: functional, cell-based
Method in brief: (§1)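 400–800 cells per well seeded in 6-well plates; after 24 h, PEC (0–40 μM) added. Medium with or without compound replaced every three days for 12 days. Colonies washed in cold PBS, fixed in methanol, stained 15 min with 0.5% crystal violet and counted under a microscope. Mean ± SD of three experiments.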

HCT-116 [2] = assay: Inhibition of colony formation in human HCT116 cells assessed as reduction in number of colonies up to 40 uM incubated for 24 hrs supplemented with fresh medium containing compound every 3 days for 12 days by crystal violet staining-based microscopic analysis; format: functional, cell-based; method in brief: as §1
SW48 = assay: Inhibition of colony formation in human SW48 cells assessed as reduction in number of colonies up to 40 uM incubated for 24 hrs supplemented with fresh medium containing compound every 3 days for 12 days by crystal violet staining-based microscopic analysis; format: functional, cell-based; method in brief: as §1
CT26 [3] = assay: Inhibition of colony formation in mouse CT26 cells assessed as reduction in size of colonies up to 40 uM incubated for 24 hrs supplemented with fresh medium containing compound every 3 days for 12 days by crystal violet staining-based microscopic analysis; format: functional, cell-based; method in brief: as §1
CT26 [4] = assay: Induction of apoptosis in mouse CT26 cells assessed as viable cells at 10 uM after 48 hrs by Annexin V-FITC/propidium iodide staining-based flow cytometric analysis (reference value: 88.9 %); format: functional; details: CT26, 48 h, read-out: Activity
Method in brief: (§2)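 CT26 cells seeded at 1–2 × 10^5 per well in six-well plates for 24 h, then exposed to PEC (0–40 μM) for 24 or 48 h. Cells harvested, washed twice in cold PBS, stained with Annexin V-FITC/PI and read by flow cytometry. Early apoptotic = Annexin V+ only; late apoptotic = Annexin V+/PI+. Mean ± SD of three experiments.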

CT26 [5] = assay: Induction of apoptosis in mouse CT26 cells assessed as viable cells at 20 uM after 48 hrs by Annexin V-FITC/propidium iodide staining-based flow cytometric analysis (reference value: 88.9 %); format: functional; details: CT26, 48 h, read-out: Activity; method in brief: as §2
CT26 [6] = assay: Induction of apoptosis in mouse CT26 cells assessed as early apoptotic cells at 20 uM after 48 hrs by Annexin V-FITC/propidium iodide staining-based flow cytometric analysis (reference value: 2.84 %); format: functional; method in brief: as §2
CT26 [7] = assay: Induction of apoptosis in mouse CT26 cells assessed as necrotic cells at 20 uM after 48 hrs by Annexin V-FITC/propidium iodide staining-based flow cytometric analysis (reference value: 1.80 %); format: functional; method in brief: as §2
CT26 [8] = assay: Induction of apoptosis in mouse CT26 cells assessed as viable cells at 40 uM after 48 hrs by Annexin V-FITC/propidium iodide staining-based flow cytometric analysis (reference value: 88.9 %); format: functional; details: CT26, 48 h, read-out: Activity; method in brief: as §2
HCT-116 [9] = assay: Induction of apoptosis in human HCT116 cells assessed as early apoptotic cells at 10 uM after 48 hrs by Annexin V-FITC/propidium iodide staining-based flow cytometric analysis (reference value: 1.23 %); format: functional
Method in brief: (§3)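 Cells (1–2 × 10^5 per well) seeded in six-well plates 24 h, treated at 0–40 μM for 24 h or 48 h, harvested, washed twice in cold PBS, stained with Annexin V-FITC/PI and analysed by flow cytometry; early (Annexin V only) and late (Annexin V and PI) apoptotic fractions quantified; three experiments.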

HCT-116 [10] = assay: Induction of apoptosis in human HCT116 cells assessed as necrotic cells at 10 uM after 48 hrs by Annexin V-FITC/propidium iodide staining-based flow cytometric analysis (reference value: 8.24 %); format: functional; method in brief: as §3
HCT-116 [11] = assay: Induction of apoptosis in human HCT116 cells assessed as late apoptotic cells at 40 uM after 48 hrs by Annexin V-FITC/propidium iodide staining-based flow cytometric analysis (reference value: 3.87 %); format: functional; method in brief: as §3
HCT-116 [12] = assay: Induction of apoptosis in human HCT116 cells assessed as necrotic cells at 40 uM after 48 hrs by Annexin V-FITC/propidium iodide staining-based flow cytometric analysis (reference value: 8.24 %); format: functional; method in brief: as §3
HCT-116 [13] = assay: Induction of apoptosis in human HCT116 cells assessed as decrease in pro-caspase-3 expression up to 40 uM after 48 hrs by Western blot analysis; format: functional, cell-based
Method in brief: (§4)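 Cells treated 48 h at 0, 10, 20 and 40 μM, washed in cold PBS, lysed in RIPA; protein equalized by Lowry assay, resolved by SDS-PAGE, transferred to PVDF, blocked 1 h at 37 °C, primary antibody overnight at 4 °C, secondary 1 h, ECL detection, densitometry. β-actin loading control.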

HCT-116 [14] = assay: Induction of apoptosis in human HCT116 cells assessed increase in Bax/Bcl2 protein ratio up to 40 uM after 48 hrs by Western blot analysis; format: functional, cell-based; method in brief: as §4
HCT-116 [15] = assay: Antimigratory activity against human HCT116 cells assessed as inhibition of cell migration after 48 hrs by crystal violet staining based Boyden-chamber cell migration assay; format: functional
Method in brief: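 Boyden chamber, 8 μm pores: 1 × 10^5 cells in serum-free medium above, 10% FBS medium below, compound at various concentrations in both chambers; migration 48 h. Non-migrated cells swabbed off; migrated cells fixed in methanol, stained 0.5% crystal violet 20 min, counted in six random fields under light microscope; expressed as % inhibition versus untreated.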

[16] = target: Signal transducer and activator of transcription 3 (Homo sapiens) (UniProt P40763); assay: Inhibition of STAT3 phosphorylation in human HCT116 cells after 48 hrs by Western blot analysis; format: cell-based
Method in brief: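 HCT116 cells treated 48 h with PEC at 0, 10, 20 and 40 μM, lysed in RIPA. Equal protein by Lowry, SDS-PAGE, PVDF transfer. Block 1 h at 37 °C, anti-Stat3 and anti-p-Stat3 Tyr705 overnight at 4 °C, secondary 1 h, ECL. β-actin loading control; bands quantified by densitometry.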

CT26 [17] = assay: Antimetastatic activity against ip dosed mouse CT26 cells allografted in Balb/c mouse assessed as reduction in number of tumour nodules administered daily for 14 days starting from 6 days post implantation; format: functional, organism-based
Method in brief: (§5)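 Female BALB/c mice (6–8 weeks) injected ip with 5 × 10^5 CT26 cells; from day 6, randomized (eight per group) to ip vehicle, 25 or 50 mg/kg once daily for 14 days. Abdominal circumference and body weight every 3 days; abdominal nodules counted by eye and weighed; spleens assessed; paraffin tumour sections immunostained (Ki-67, MMP-9, p-Stat3) with DAB detection.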

[18] = target: Signal transducer and activator of transcription 3 (Mus musculus) (UniProt P42227); assay: Antitumor activity against mouse CT26 cells allografted in Balb/c mouse assessed as inhibition of STAT3 phosphorylation in tumour tissue at 25 to 50 mg/kg, ip administered daily for 14 days starting from 6 days post implantation by immunohistochemical analysis; format: organism-based; method in brief: as §5
CT26 [19] = assay: Antimetastatic activity against mouse CT26 cells allografted in Balb/c mouse assessed as decrease in CD11b-positive/Gr1-positive myeloid cells level in peripheral blood at 25 mg/kg, ip administered daily for 14 days starting from 6 days post implantation by flow cytometric analysis (reference value: 33.2 %); format: functional; parameters: scale not given: the % may be the effect or the level left
CT26 [20] = assay: Antimetastatic activity against mouse CT26 cells allografted in Balb/c mouse assessed as increase in infiltration of CD8+ T cells in blood at 25 mg/kg, ip administered daily for 14 days starting from 6 days post implantation flow cytometric analysis (reference value: 1.35 %); format: functional

Chain of Signal transducer and activator of transcription 3 (Homo sapiens) (P40763 whole entry): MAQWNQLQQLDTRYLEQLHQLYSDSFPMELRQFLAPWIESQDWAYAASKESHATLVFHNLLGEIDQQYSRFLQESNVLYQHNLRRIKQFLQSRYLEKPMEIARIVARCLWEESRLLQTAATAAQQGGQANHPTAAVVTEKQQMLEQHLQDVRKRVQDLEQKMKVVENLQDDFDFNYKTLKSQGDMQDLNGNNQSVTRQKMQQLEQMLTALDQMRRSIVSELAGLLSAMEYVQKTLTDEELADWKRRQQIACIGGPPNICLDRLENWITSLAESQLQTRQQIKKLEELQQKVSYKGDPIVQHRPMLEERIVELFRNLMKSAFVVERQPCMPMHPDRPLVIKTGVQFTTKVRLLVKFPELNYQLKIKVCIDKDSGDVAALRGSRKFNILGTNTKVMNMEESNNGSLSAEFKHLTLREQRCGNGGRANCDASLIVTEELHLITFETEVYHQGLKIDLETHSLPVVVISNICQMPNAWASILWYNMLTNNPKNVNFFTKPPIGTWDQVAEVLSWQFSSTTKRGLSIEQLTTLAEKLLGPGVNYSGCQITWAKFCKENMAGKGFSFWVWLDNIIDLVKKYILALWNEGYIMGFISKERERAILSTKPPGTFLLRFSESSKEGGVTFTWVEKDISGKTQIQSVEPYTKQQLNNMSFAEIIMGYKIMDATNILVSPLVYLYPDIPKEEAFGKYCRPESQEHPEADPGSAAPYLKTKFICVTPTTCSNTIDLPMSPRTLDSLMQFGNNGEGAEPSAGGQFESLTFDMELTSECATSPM
Chain of Signal transducer and activator of transcription 3 (Mus musculus) (P42227 whole entry): as the sequence (P40763 whole entry) above, with E760D counted along it

- inhibition [16]: Dose-dependent effect
- inhibition [18]: Active
SMILES: COc1ccc(-c2cc(=O)c3c(O)c(OC)c(O)cc3o2)cc1 [PECTOLINARIGENIN]
- inhibition (CT26 [1]): Active
- inhibition (HCT-116 [2]): Active
- inhibition (SW48): Active
- inhibition (CT26 [3]): Active
- viability at 10 µM (CT26 [4]): 77.1%
- viability at 20 µM (CT26 [5]): 77.5%
- Activity (CT26 [6]): 8.14%
- Activity (CT26 [7]): 1.94%
- viability at 40 µM (CT26 [8]): 67.3%
- Activity (HCT-116 [9]): 5.08%
- Activity (HCT-116 [10]): 3.98%
- Activity (HCT-116 [11]): 9.67%
- Activity (HCT-116 [12]): 7.17%
- Activity (HCT-116 [13]): Active
- Activity (HCT-116 [14]): Active
- inhibition (HCT-116 [15]): Dose-dependent effect
- Activity (CT26 [17]): Dose-dependent effect
- Activity (CT26 [19]): 26.7%
- Activity (CT26 [20]): 2.59%
